Measured values as given in ChEMBL document CHEMBL1133755, “Synthesis of fluorosugar analogues of 2,5,6-trichloro-1-(beta-D-ribofuranosyl)benzimidazole as antivirals with potentially increased glycosidic bond stability” (J Med Chem, 2000).

Columns and labels:
[1] = test system: HFF; assay: Compound was tested for visual cytotoxicity on human foreskin fibroblasts (HFF) cells; assay type: functional, cell-based
Procedure, shortened: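 Cytotoxicity in HFF cells scored visually at the time HCMV plaques were counted. Results from duplicate experiments.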

[2] = Compound was tested for inhibition activity of human oral carcinoma cell line (KB ) cells in quadruplicate assay.; assay type: functional, cell-based
Procedure, shortened: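 KB cell growth inhibition was run in quadruplicate wells and reported as IC50, meaning the concentration that halves growth. Values marked > indicate that 50% inhibition was not reached at the highest concentration tested.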

[3] = test system: HFF; assay: Compound was tested for antiviral activity against human cytomegalovirus (HCMV) by plaque reduction assay using HFF cells; assay type: functional, cell-based
Procedure, shortened: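 HCMV plaque reduction assay in HFF cells, run in duplicate. Value reported as IC50. Highest concentration tested 10 or 100.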

[4] = test system: Human alphaherpesvirus 1; assay: Compound was tested for antiviral activity against herpes simplex virus type 1 (HSV-1); assay type: functional, organism-based
Procedure, shortened: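 HSV-1 activity read by ELISA in quadruplicate wells, with the plaque assay used for the DHPG control. Value reported as IC50. Top concentration tested 10 or 100.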

[5] = test system: HFF; assay: Compound was tested for antiviral activity against human cytomegalovirus (HCMV) by yield reduction assay using HFF cells; assay type: functional
Procedure, shortened: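 HCMV yield reduction assay in HFF cells, run in duplicate. Value reported as IC90. Highest concentration tested 10 or 100.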

With `OC[C@H]1O[C@@H](n2cnc3cc(Cl)c(Cl)cc32)[C@H](F)[C@@H]1O` the IC50 [1] was over 100 µM, the IC50 [2] was over 100 µM and the IC50 [3] was over 100 µM. The IC50 [4] was over 100 µM.
In the case of `O[C@H]1[C@H](OC(c2ccccc2)(c2ccccc2)c2ccccc2)[C@@H](COC(c2ccccc2)(c2ccccc2)c2ccccc2)O[C@H]1n1c(Cl)nc2cc(Cl)c(Cl)cc21`, the IC50 [1] is reported as over 100 µM, the IC50 [2] is reported as over 100 µM and the IC50 [3] is reported as over 10 µM. The IC50 [4] was over 100 µM.
Work on `Clc1cc2nc(Cl)n([C@@H]3O[C@H](COC(c4ccccc4)(c4ccccc4)c4ccccc4)[C@@H](OC(c4ccccc4)(c4ccccc4)c4ccccc4)[C@@H]3OC(c3ccccc3)(c3ccccc3)c3ccccc3)c2cc1Cl` yielded an IC50 [1] of over 100 µM, an IC50 [2] of over 100 µM and an IC50 [3] of over 10 µM. It also gave an IC50 [4] of over 100 µM.
For `OC[C@H]1O[C@@H](n2c(Cl)nc3cc(Cl)c(Cl)cc32)[C@@H](F)[C@@H]1O`, the IC50 [1] was 32 µM, the IC90 [5] was 8 µM and the IC50 [2] was 60 µM. It also gave an IC50 [3] of 8 µM and an IC50 [4] of 50 µM.
With `OC[C@H]1O[C@@H](n2c(Br)nc3cc(Cl)c(Cl)cc32)[C@H](F)[C@@H]1O` the IC50 [1] was 100 µM, the IC50 [2] was 80 µM and the IC50 [3] was 17 µM. For the same compound, the IC50 [4] was over 100 µM.
Work on `O=C(OC[C@H]1O[C@@H](n2c(Cl)nc3cc(Cl)c(Cl)cc32)[C@@H](F)[C@@H]1OC(=O)c1ccccc1)c1ccccc1` yielded an IC50 [2] of 100 µM.
With `CC(C)Nc1nc2cc(Cl)c(Cl)cc2n1[C@@H]1O[C@H](CO)[C@@H](O)[C@H]1F` the IC50 [1] was over 100 µM, the IC50 [2] was over 100 µM and the IC50 [3] was over 100 µM. For the same compound, the IC50 [4] was over 100 µM.
`OC[C@H]1O[C@@H](n2c(Cl)nc3cc(Cl)c(Cl)cc32)C(O)[C@@H]1F` (stereo not given in full) gave an IC50 [1] of 40 µM, an IC90 [5] of 13 µM and an IC50 [2] of over 100 µM. The IC50 [3] was 9.4 µM and the IC50 [4] was over 100 µM.
For `OC[C@H]1O[C@@H](n2c(Br)nc3cc(Cl)c(Cl)cc32)[C@H](O)[C@@H]1O`, the IC90 [5] was 0.2 µM and the IC50 [2] was over 100 µM.
Compound `OC[C@H]1O[C@@H](n2c(Cl)nc3cc(Cl)c(Cl)cc32)[C@H](O)[C@@H]1O` has an IC90 [5] of 1.4 µM and an IC50 [2] of 210 µM.
In the case of `OC[C@H]1O[C@@H](n2cnc3cc(Cl)c(Cl)cc32)[C@H](O)[C@@H]1O` [DICHLORORIBOBENZIMIDAZOLE], the IC90 [5] is reported as 19 µM and the IC50 [2] is reported as 36 µM.
With `Nc1nc2c(ncn2COC(CO)CO)c(=O)[nH]1` [GANCICLOVIR] the IC50 [1] was over 100 µM, the IC90 [5] was 1.6 µM and the IC50 [2] was over 100 µM.
